Beta cell apopt = beta cell apoptosis inhibition; INS-1E cytokine-induced death, ATP luminescence, 48 h; percent of positive-control rescue, neutral wells zero; protection from apoptosis, % (concentration not given with the values); 300,000 compounds, 0.8% hits; AID 435005;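 active = Every replicate reaches about 75%, or at least half do and their mean reaches it too, limit read from the data; inconclusive = At least half of replicates reach the limit but their mean does not; inactive = Under half of replicates reach the limit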;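 note: 0% = cytokine-treated negative control wells and 100% = positive control rescue; higher means more ATP so stronger rescue from cytokine killing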
CSC inhib = cancer stem cell inhibition | cancer stem cell-like cells viability, luminescence | inhibition, % at 7.5 µM | 300,000 compounds, 1.1% hits | AID 2717; in the data active = inhibition above about 75%; inconclusive = no clear call, values can overlap the other calls; tested in HMLE shEcad cells
SKKanGAS inh = blocks kanamycin growth of S. pyogenes SKKanGAS strain; inhibition, % at 7.5 µM; 300,000 compounds, 1.3% hits; BacTiter-Glo, 6 h;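 active = mean replicate score, as percent of positive control median, at least 50; inconclusive = mean below 50 but one replicate at or above 50; inactive = mean and every replicate below 50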;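 note: strain carries kanamycin resistance gene driven by streptokinase promoter and grows in 40 µg/ml kanamycin; loss of luminescence reflects streptokinase promoter inhibition or plain growth inhibition; 0% = median of DMSO wells and 100% = positive control at its reference dose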
CHOP UPR activ = apoptotic UPR (CHOP) activation | CHO-CHOP luciferase reporter, luminescence; percent of tunicamycin response over DMSO baseline | activation, % at 10 µM | 330,000 compounds, 0.34% hits | AID 449763;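 active = at 10 µM dose, activation of 40% or more, normalized to positive control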;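 note: 100% = tunicamycin at 10 µg/mL and 0% = DMSO alone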
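assay system = CHO CHOP reporter cells | amount = 500 CHO-CHOP cells per well | buffer or medium = F12 with 10% FBS | incubation = 16-18 h cell attachment, then 6 h compound exposure, 37 °C | detection = luminescence read with Steady-Glo | read-out = percent activation relative to tunicamycin control | controls = tunicamycin high control, DMSO low control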
XBP1 UPR activ = activators of adaptive arm of unfolded protein response (XBP1) | activation, % at 20 µM | CHO-XBP1 luciferase reporter, IRE1-XBP1 UPR activation, luminescence; percent of tunicamycin response, DMSO as zero | 330,000 compounds, 0.33% hits;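 active = versus positive control, 20 µM dose yields 30% or more activation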;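 note: 100% = tunicamycin at 10 µg/mL and 0% = DMSO only wells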
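Test system: CHO-XBP1 luciferase reporter cells | Buffer or medium: Serum-containing F12 medium, 10% FBS | Schedule: 6 h compound exposure at 37 °C, 5% CO2 | Detection: Steady-Glo luciferase glow luminescence, 10 min after reagent addition | Read-out basis: Activation, % of tunicamycin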
Mdm2-MdmX inh = inhibitors of human Mdm2/MdmX interaction; SaOS-2 split-luciferase Mdm2/MdmX complementation, luminescence; O15151+Q00987; inhibition, % at 8 µM; 330,000 compounds, 3% hits; AID 485346;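 active = inhibition of at least 50% at 8 µM in the primary screen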
Target sequence (O15151 whole entry, looked up): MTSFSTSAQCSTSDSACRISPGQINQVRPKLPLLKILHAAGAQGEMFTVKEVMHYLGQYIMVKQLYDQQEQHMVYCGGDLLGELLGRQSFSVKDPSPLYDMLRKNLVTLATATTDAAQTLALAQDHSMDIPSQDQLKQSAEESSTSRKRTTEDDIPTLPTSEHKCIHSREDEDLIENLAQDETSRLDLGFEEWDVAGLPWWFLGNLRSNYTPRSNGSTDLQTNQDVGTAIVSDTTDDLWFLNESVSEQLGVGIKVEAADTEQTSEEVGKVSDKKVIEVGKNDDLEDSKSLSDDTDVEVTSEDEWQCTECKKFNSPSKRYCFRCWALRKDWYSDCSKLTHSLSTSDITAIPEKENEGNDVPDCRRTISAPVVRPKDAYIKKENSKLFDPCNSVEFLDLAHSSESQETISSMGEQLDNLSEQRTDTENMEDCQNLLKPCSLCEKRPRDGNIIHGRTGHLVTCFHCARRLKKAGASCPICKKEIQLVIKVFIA
Target sequence (Q00987 whole entry, looked up): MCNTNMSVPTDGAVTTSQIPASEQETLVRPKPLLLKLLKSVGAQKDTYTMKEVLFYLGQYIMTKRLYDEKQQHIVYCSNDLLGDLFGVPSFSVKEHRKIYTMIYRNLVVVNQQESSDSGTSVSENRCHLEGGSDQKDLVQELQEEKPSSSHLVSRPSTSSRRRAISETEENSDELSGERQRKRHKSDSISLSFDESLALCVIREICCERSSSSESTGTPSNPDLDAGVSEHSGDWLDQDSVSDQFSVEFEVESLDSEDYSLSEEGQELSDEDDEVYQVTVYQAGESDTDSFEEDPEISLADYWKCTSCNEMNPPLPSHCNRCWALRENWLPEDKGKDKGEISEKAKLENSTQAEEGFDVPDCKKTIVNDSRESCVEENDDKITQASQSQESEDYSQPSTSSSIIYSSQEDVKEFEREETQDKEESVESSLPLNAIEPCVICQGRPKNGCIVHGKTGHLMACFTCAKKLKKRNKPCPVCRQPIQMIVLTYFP
Mdm2-MdmX conf = human Mdm2/MdmX binding inhibition, confirmed; shares compounds with Mdm2-MdmX inh; luminescent assay; inhibition, % at 8 µM; 10,000 compounds, 55% hits; AID 489028; in the data active = inhibition above about 40%
Full FLuc ctr = counter-screen for Mdm2/MdmX inhibitors: full-length luciferase; 6,200 compounds, 77% hits; shares compounds with Mdm2-MdmX inh; SaOS-2 full-length luciferase counterscreen, luminescence; inhibition, % at 8 µM;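 active = mean inhibition at 8 µM reaching about 37%, which flags the compound as non-specific, limit read from the data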;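 note: p53-null SaOS-2 cells with luciferase driven by a doxycycline-inducible promoter; compound on cells about two nights before reading with doxycycline added after day one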
* hit, by the source's call. Sampled rows, rich in hits. Any-hit rate of the full collection: about 4.8%.

Screening CCc1nc2ccccc2n1CC(=O)NC1CCS(=O)(=O)C1 (stereo unspecified) returned Beta cell apopt -2.7, CSC inhib -15.4, CHOP UPR activ -1.4, XBP1 UPR activ -0.7 and Mdm2-MdmX inh -0.7.
`O=C(c1c(F)c(F)c(F)c(F)c1F)N1CCN(c2cccc(C(F)(F)F)c2)CC1` gave Beta cell apopt 8.2, CSC inhib 46.1, SKKanGAS inh 2.7, CHOP UPR activ -0.3, XBP1 UPR activ 1.4, Mdm2-MdmX inh 58.4* and Mdm2-MdmX conf 16.0.
Screening COc1cccc(CNCCc2c[nH]c3ccccc23)c1OCc1ccccc1 returned Beta cell apopt 15.1, CSC inhib 26.2, SKKanGAS inh 25.2, CHOP UPR activ 3.5, XBP1 UPR activ -0.7, Mdm2-MdmX inh 53.6* and Mdm2-MdmX conf 24.9.
`CC(=O)N1CC(C)Sc2ccc(S(=O)(=O)NC(C)c3ccccc3)cc21` (stereo unspecified) gave Beta cell apopt 2.6, CSC inhib -20.5, SKKanGAS inh -0.4, CHOP UPR activ 3.6, XBP1 UPR activ -1.6 and Mdm2-MdmX inh 9.3.
CCC1=NNc2cccc3c(OC)ccc1c23 was read as Beta cell apopt -4.4, SKKanGAS inh 36.4, CHOP UPR activ 0.7, XBP1 UPR activ 4.2, Mdm2-MdmX inh 62.3* and Mdm2-MdmX conf 24.3.
For COc1cc2nc(N(CCCN(C)C)C(=O)c3ccc(S(=O)(=O)N4CCc5ccccc54)cc3)sc2cc1OC the results were CSC inhib -11.2, SKKanGAS inh 8.3, CHOP UPR activ -0.4, XBP1 UPR activ 1.1 and Mdm2-MdmX inh 32.1.
`COC(=O)c1ccc2c(=O)n(Cc3ccco3)c(SCC(=O)Nc3ccc(C)c(Cl)c3)nc2c1` gave Beta cell apopt 39.1, CSC inhib 20.9, SKKanGAS inh -1.6, CHOP UPR activ 39.9, XBP1 UPR activ 38.4*, Mdm2-MdmX inh 67.8* and Mdm2-MdmX conf 16.2.
For CC(CCc1ccccc1)NC(=O)COC(=O)c1ccc(S(C)(=O)=O)c([N+](=O)[O-])c1 (stereo unspecified) the results were Beta cell apopt -46.0, CSC inhib 23.4, SKKanGAS inh 0.8, CHOP UPR activ 12.0, XBP1 UPR activ -6.8, Mdm2-MdmX inh 81.3*, Mdm2-MdmX conf 82.9* and Full FLuc ctr 55.0*.
For CCNc1nc(NC(C)(C)C)nc(N2CCCCC2)n1 the results were Beta cell apopt 41.4, CSC inhib 23.1, SKKanGAS inh 29.7, CHOP UPR activ 1.9, XBP1 UPR activ -5.8, Mdm2-MdmX inh 51.2* and Mdm2-MdmX conf 19.2.
`NC(N)=Nc1nc(-c2ccccc2)c2cc(F)ccc2n1` gave Beta cell apopt -1.3, CSC inhib 7.3, SKKanGAS inh -0.4, CHOP UPR activ -0.8, XBP1 UPR activ -1.6, Mdm2-MdmX inh 66.4*, Mdm2-MdmX conf 59.8* and Full FLuc ctr 48.8*.
For CCOc1cc(S(=O)(=O)n2ccc(C)n2)ccc1Br the results were CSC inhib 4.7, SKKanGAS inh -9.8, CHOP UPR activ 1.5, XBP1 UPR activ -0.5, Mdm2-MdmX inh 80.9* and Mdm2-MdmX conf -1.8.
CCOc1cc(/C=C2\SC(N)=NC2=O)ccc1O was read as Beta cell apopt -0.1, CSC inhib 1.8, SKKanGAS inh -15.7, CHOP UPR activ 0.4, XBP1 UPR activ 0.8 and Mdm2-MdmX inh -9.9.
`N#C/C(=C/c1ccc(Sc2nc3ccccc3[nH]2)o1)c1cccc(Br)c1` gave Beta cell apopt 1.0, CSC inhib 60.0, SKKanGAS inh 5.5, CHOP UPR activ 0.5, XBP1 UPR activ -0.8, Mdm2-MdmX inh 60.0* and Mdm2-MdmX conf 12.5.
For CCOC(=O)c1c(C)[nH]c(C)c1S(=O)(=O)NCCN1CCN(c2ccccc2F)CC1 the results were Beta cell apopt -0.9, CSC inhib -7.8, SKKanGAS inh -1.3, CHOP UPR activ 0.1, XBP1 UPR activ 1.3 and Mdm2-MdmX inh 3.2.
N=C1S/C(=C\c2cccc3ccccc23)C(=O)N1c1ccc(F)cc1 was read as Beta cell apopt 10.1, CSC inhib 97.2*, SKKanGAS inh 55.9*, CHOP UPR activ 2.0, XBP1 UPR activ 4.1, Mdm2-MdmX inh 55.7*, Mdm2-MdmX conf 48.6* and Full FLuc ctr 61.9*.
`CCNc1nc(N2CCCC2)nc(N2CCCC2)n1` gave Beta cell apopt 0.3, CSC inhib 9.6, SKKanGAS inh 7.7, CHOP UPR activ -3.4, XBP1 UPR activ 0.1 and Mdm2-MdmX inh 20.6.
CN1CCCC(CN2c3ccccc3Sc3ccccc32)C1 (stereo unspecified) was read as CSC inhib 4.6, SKKanGAS inh -0.2, CHOP UPR activ 1.8, XBP1 UPR activ -1.5, Mdm2-MdmX inh 51.4* and Mdm2-MdmX conf 19.2.
`CN(C)CCOc1ncnc2c1oc1ccccc12` gave Beta cell apopt 10.8, CSC inhib -1.3, SKKanGAS inh 5.8, CHOP UPR activ -0.7, XBP1 UPR activ -1.7 and Mdm2-MdmX inh 10.8.
NS(=O)(=O)c1ccc(CNC(=O)Cc2ccsc2)cc1 was read as Beta cell apopt -4.8, CSC inhib -12.8, SKKanGAS inh 4.1, CHOP UPR activ -2.9, XBP1 UPR activ -5.7 and Mdm2-MdmX inh -9.1.
Cc1ccc(SC(c2ccccc2)C(Cn2cncn2)C(=O)c2ccccc2)cc1 (stereo unspecified) was read as Beta cell apopt -12.2, CSC inhib -9.0, SKKanGAS inh 5.0, CHOP UPR activ -0.1, XBP1 UPR activ -3.7, Mdm2-MdmX inh 60.3* and Mdm2-MdmX conf 22.6.
COc1cc(C(C(=O)NC2CCCC2)N(Cc2ccco2)C(=O)c2snc(C(N)=O)c2N)cc(OC)c1OC (stereo unspecified) was read as Beta cell apopt -9.4, CSC inhib -10.9, SKKanGAS inh 0.8, CHOP UPR activ 0.9, XBP1 UPR activ -5.3 and Mdm2-MdmX inh 3.0.
For O=C(CN1C(=O)/C(=C/c2ccccc2)SC1=S)N1CCN(CCc2ccccn2)CC1 the results were Beta cell apopt -31.5, CSC inhib -4.9, SKKanGAS inh -1.0, CHOP UPR activ 1.3, XBP1 UPR activ -4.2, Mdm2-MdmX inh 83.8*, Mdm2-MdmX conf 54.0* and Full FLuc ctr 24.3.

Source: PubChem
